Source: PubChem BioAssay (several laboratories)
SENP1 FRET inh – blocks the human SENP1 SUMO protease catalytic domain. Q9P0U3. inhibition, % at 10 µM. recombinant SENP1 catalytic domain, CyPet-SUMO1-YPet FRET cleavage. 0.21% of 360,000 active. AID 624204;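 active = inhibition at least 30% at 10 µM, raw YFP signal under a set limit, fluorescence ratio 0.5 to 1.5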;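 note: 0% = enzyme with DMSO and 100% = no enzyme wells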
Target sequence (Q9P0U3 419-644 limits assumed): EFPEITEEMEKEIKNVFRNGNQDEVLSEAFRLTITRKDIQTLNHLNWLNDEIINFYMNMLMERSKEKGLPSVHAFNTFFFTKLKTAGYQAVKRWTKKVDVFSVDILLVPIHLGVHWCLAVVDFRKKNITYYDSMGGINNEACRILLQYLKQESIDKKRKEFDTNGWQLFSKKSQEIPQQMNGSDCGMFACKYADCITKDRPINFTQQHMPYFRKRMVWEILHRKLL
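Assay system – human recombinant His6-tagged SENP1 catalytic domain enzyme · Input – SENP1 enzyme, 20 pM final · Buffer or medium – Tris pH 8 buffer plus EDTA, NaCl, BME, BSA, NP40, catalase · Schedule – 50 min reaction at room temperature · Technique – FRET read of cyan and yellow fluorescence · Control set – no-enzyme wells low, DMSO-plus-enzyme wells high control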
NadD inh – inhibitors of Staphylococcus aureus NadD | purified NadD enzyme, colorimetric absorbance read-out | inhibition, % at 20 µM | 0.78% of 360,000 active | AID 602399; in the data active = inhibition above about 26%
GRIN3A LBD mod – modulators (binders) of human NR3A ligand-binding domain | Tm shift relative to glycine control, % at 25 µM | AID 1259313 | 2.5% of 340,000 active | NR3A LBD differential scanning fluorimetry, Tm shift; 0% = protein alone, 100% = glycine-bound protein;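 active = melting temperature shift of at least 10% of the positive control shift, at one fixed dose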
UCH37 inh – inhibitors of human deubiquitinating enzyme UCH37; 0.33% of 330,000 active; AID 588478; inhibition, % (no concentration beside the values); purified proteasome/UCH37, Ub-AMC cleavage fluorescence;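 active = mean inhibition over replicate wells above about 20%, limit read from the data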;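 note: 0% = compound-free wells with enzyme and 100% = wells lacking proteasome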
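Material: Human UCH37 enzyme supplied as purified proteasome complex | Schedule: 30 min preincubation with enzyme, 25 min cleavage at room temperature | Detection: AMC fluorescence 355/460 nm | Measure: % inhibition of Ub-AMC cleavage fluorescence | Controls: Wells without proteasome as full block, compound-free enzyme plus substrate as uninhibited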
ATG4B inh – blocks human ATG4B protease cleavage of LC3 substrate | Q9Y4P1 | ATG4B cleavage of LC3-PLA2, NBD-HPC fluorescence, 1 h | inhibition, % at 8.33 µM | 0.51% of 340,000 active; in the data active = inhibition above about 40%
The depositor's hits bear a star; i = inactive; . = not tested or not shown. A selection: hits, their analogues and other compounds. The true share with any hit is near 3.6%.

SMILES | SENP1 FRET inh | NadD inh | GRIN3A LBD mod | UCH37 inh | ATG4B inh
CCOP(=O)(OCC)c1nc(-c2cccc3ccccc23)oc1NCCc1ccc(OC)cc1 | -59 | 3 | 16* | i | -10
CC12CCC(CC1=NNC(=O)Nc1ccccc1)C2(C)C (stereo not drawn) | . | . | . | -1 | .
O=C(/C=C/c1ccccc1Cl)Nc1ccncc1 | -1 | -8 | 7 | 1 | -21
CN(/N=C/c1ccc(O)cc1O)c1nc(-c2ccccc2)cc(-c2ccccc2)n1 | 1 | 33* | 22* | . | 17
CC(=O)C1CCC2C3CCC4=CC(=O)C=CC4(C)C3C(=O)CC12C (stereo not drawn) | 3 | 0 | -6 | 1 | 3
O=C(Nc1nc(-c2cc3ccccc3oc2=O)cs1)c1ccc(Br)o1 | 11 | 4 | 29* | -61 | 0
N#CC(=NO)c1nc(-c2ccccc2)cs1 | . | . | . | 6 | .
COc1ccc(C=NNC(=O)c2nc(Cl)c(Cl)c(N)c2Cl)cc1COc1ccccc1F | . | . | . | -205 | .
CC(=NNC(=O)CNC(=O)COc1cccc(C)c1)c1ccco1 | . | . | . | 5 | .
Cc1[nH]c2ccccc2c1C=NNC(=O)c1cccc(F)c1 | . | . | . | 5 | .
CCOC(=O)c1ccc(NC(=S)NCCc2ccc(F)cc2)cc1 | 2 | -8 | 24* | 1 | -9
COc1ccc(CC(=O)Nc2ccc(-c3cn4ccccc4n3)cc2)cc1 | 4 | 2 | 3 | -3 | 1
Cc1ccsc1C=NNC(=O)CO | . | . | . | 2 | .
N#CC1=C(N)NC(SCC(=O)c2ccccc2)=C(C#N)C12CCCC2 | -30 | 3 | 3 | 3 | 11
Cc1ccc(S(=O)(=O)c2c(N)n(N=Cc3ccco3)c3nc4ccccc4nc23)cc1C | . | . | . | -36 | .
COc1ccc(C)cc1NC(=O)c1ccccc1NS(=O)(=O)c1ccc(Cl)s1 | 1 | -5 | 17* | 5 | -9
CN(C)C(=S)N=c1ssc(=S)n1Cc1cccnc1 | 1 | 2 | 27* | . | -5
Cc1ccc(S(=O)(=O)N2CCOCC2)cc1NN=C(C#N)c1nc2ccccc2[nH]1 | . | . | . | 2 | .
COc1ccc(C(=O)NN=Cc2coc3ccc(Cl)cc3c2=O)cc1 | . | . | . | -8 | .
O=C(N/N=C\c1cccnc1)c1cc(-c2ccc(Cl)s2)[nH]n1 | 1 | 0 | 23* | . | -2
CC(C)=CCC12Oc3cc(O)ccc3C1(O)Oc1cc(O)c([C@H]3C=C(C)CC(c4ccc(O)cc4O)[C@H]3C(=O)c3ccc(O)cc3O)c(O)c1C2=O (stereo partly drawn) | . | . | 68* | 3 | 34
O=C(Nc1ccccc1O)c1ccc(NC(=O)C2CC2)cc1 | 2 | 2 | 23* | 2 | -5
ON=Cc1cc(Cl)ccc1OCc1ccccc1Cl | . | . | . | 4 | .
Brc1ccc(/C=C/C=NNc2nc3ccccc3s2)cc1 | . | . | . | 3 | .
CCOC(=O)c1ccc(NC(=O)Nc2ccc3c(c2)OCCO3)cc1 | 0 | -6 | 14* | -3 | -11
SMILES | SENP1 FRET inh | NadD inh | GRIN3A LBD mod | UCH37 inh | ATG4B inh
O=C(N/N=C/c1ccc(F)cc1)c1cccc(NC(=O)c2ccc(F)cc2)c1 | -1 | 9 | 33* | . | -1
O=C(c1ccccc1)c1cnc(Nc2ccc(Cl)c(Cl)c2)s1 | -73 | 6 | 29* | -2 | -8
O=C(Nc1cc(S(=O)(=O)Nc2ccc(Cl)cc2)ccc1N1CCCCC1)c1ccc(F)cc1Cl | -5 | 16 | 21* | -2 | 16
C/C(=N\NC(=O)CCc1c[nH]c2ccccc12)c1cccc([N+](=O)[O-])c1 | 1 | -5 | -27 | . | -14
O=C1CCCCCCCCCCC(=NO)CCCO1 | . | . | . | 5 | .
COc1ccc2cc(C(=O)Nc3ccc(Cl)cc3)sc(=O)c2c1OC | -7 | -3 | 22* | -8 | 14
S=C(Nc1ccccc1)Nc1ccc2cn[nH]c2c1 | -18 | -1 | 9 | . | 4
CC(=NNc1ncc(Cl)cc1Cl)c1ccc(S(=O)(=O)NCc2ccco2)cc1 | . | . | . | 8 | .
O=C(Nc1ccc2nc(-c3ccco3)[nH]c2c1)c1cccs1 | -3 | -3 | 13* | 3 | -1
Cc1nn(-c2ccccc2)c(N2CCCC2)c1/C=N/NC(=O)c1cc2ccccc2cc1O | -27 | 39* | 9 | . | 6
CNC(=O)C(=O)NN=Cc1ccccn1 | . | . | . | 0 | .
Oc1ccc2ccccc2c1CNc1ccc(Br)cn1 | 0 | 3 | 25* | 4 | -3
